Data on 13 compounds can be found in ChEMBL document CHEMBL1123065, “Sleep-inducing N-alkyl-5-[m-(trifluoromethyl)phenyl]-5-hydroxy-2-pyrrolidinones and N-alkyl-3-(trifluoromethyl)cinnamamides” (J Med Chem, 1985).

Structures are written as SMILES. Calls of active or inactive are those of the source. No cut-off for these calls is given here.

Series [1] has as its system Mus musculus. Nature of the series: Effective dose against Mice ataxia, ip administration. It is filed as functional. Put shortly:
(§1)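 Mouse behaviour after ip dosing assessed by a modification of the method of ref 7; ataxia, docility and loss of righting reflex scored, 10 mice per dose, ED50 in mg/kg ip.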

Series [2] has as its system Mus musculus. Put plainly: Effective dose against loss of righting reflex in mice (10 mice per dose, ip). It is filed as functional. In a few lines:
as §1

Series [3] concerns Mus musculus. Put plainly: Effective dose against Mice docility, ip administration. It is filed as functional. Put shortly:
as §1

The test system of series [4] is Mus musculus. Nature of the series: Ability to reinduce anesthesia (70 mg/kg, iv) following recovery of loss of righting reflex obtained with hexobarbital. It is filed as functional.
The test system of series [5] is Mus musculus. Put plainly: Anticonvulsant activity against N-sulfamoylhexahydrozepine (10 mice were used per dose, ip). It is filed as functional. In a few lines: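 Mice given compound ip, 10 per dose, then challenged with N-sulfamoylhexahydroazepine by methods of ref 9; ED50 (mg/kg ip) for protection determined.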
Series [6] deals with Mus musculus. Put plainly: Ability to produce neurological deficit in the rotarod test (10 mice were used per dose, ip). It is filed as functional. Put shortly:
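Rotarod method of ref 10, intraperitoneal dosing, 10 mice per dose; neurological deficit scored and ND50 (mg/kg ip) derived.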
(In general: In the rotarod test animals must keep their balance on a rotating rod.)

Series [7] in a line: Lethal dose was obtained by 2-h post administration (ip), using four male Royal Hart Wistar rats. The conditions noted are these: rat, in vivo. It is filed as toxicity, organism-based. Put shortly:
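Male Royal Hart Wistar rats, 136-160 g, housed in pairs in wire cages, given compound ip; deaths read 2 h after dosing, four rats per compound; LD50 estimated by probit analysis.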

The next series has as its system Monkey. Nature of the series: Ratio of the oral dose of the test compound relative to that of methaqualone (15 mg/kg, po) to induce sleep in Cebus monkey. It is filed as functional. In a few lines: (§2)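 Cebus monkeys restrained in chairs within sound-attenuated cubicles; dosing per os at 5:00 p.m., five channels recorded, EEG over 13.5 h, Monday–Thursday, visually scored. Each animal its own control versus last 15 control nights (intragastric carboxymethylcellulose placebo). Value is oral dose of test substance relative to methaqualone 15 mg/kg po inducing sleep in the same monkey; NA = no sleep at any dose.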

Series [8] deals with Mus musculus. Nature of the series: Effective dose against loss of righting reflex in mice;10 mice per dose(ip). It is filed as functional. Put shortly:
as §1

The nature of series [9]: Ratio of the oral dose of the test compound relative to that of methaqualone (15 mg/kg, po) to induce sleep in Cebus monkey; NA is Not Active. It is filed as functional, organism-based. Put shortly: as §2
Series [10] in a line: Ratio of the oral dose of the test compound relative to that of methaqualone (15 mg/kg, po) to induce sleep in Cebus monkey;NA is Not Active. It is filed as functional, organism-based. Put shortly:
as §2

For the compound `CN1C(=O)CCC1(O)c1ccccc1` (stereo unspecified), the ED50 (commonly the dose that gives a 50% effect, or the effect in half of the subjects) is above 200 mg/kg in the series on Mus musculus [1], above 200 mg/kg in the series with Mus musculus [2], above 200 mg/kg in the series with Mus musculus [3] and 138 mg/kg in the series with Mus musculus [5]. The same compound yielded an RD50 in the series with Mus musculus [4] of 150 mg/kg. The ND50 in the series with Mus musculus [6] is above 200 mg/kg. In series [7], the 50% lethal dose (LD50) (in general, the dose at which mortality reaches 50%) at 2 h was found to be 300 mg/kg.

Regarding `CNC(=O)/C=C(\C)c1cccc(C(F)(F)F)c1`, the median effective dose (ED50) was 87.5 mg/kg in the series with Mus musculus [1], above 100 mg/kg in the series with Mus musculus [2], 87.5 mg/kg with Mus musculus [3] and above 75 mg/kg with Mus musculus [5]. The RD50 in the series on Mus musculus [4] turned out to be 56.3 mg/kg. For the same compound, in the series on Mus musculus [6], the ND50 is above 75 mg/kg. For the same compound, the LD50 at 2 h in series [7] is above 400 mg/kg.

For `Cc1ccccc1-n1c(C)nc2ccccc2c1=O` [METHAQUALONE], the median effective dose (ED50) in the series with Mus musculus [1] was found to be 34.4 mg/kg; in the series with Mus musculus [2], 39.8 mg/kg; with Mus musculus [3], 35.6 mg/kg; in the series on Mus musculus [5], 31.5 mg/kg. The Sleep ratio in the series with Monkey is reported as 1. This compound gave an RD50 in the series with Mus musculus [4] of 21.9 mg/kg. The compound also displayed an ND50 with Mus musculus [6] of 31.5 mg/kg. Further, in series [7], the 50% lethal dose (LD50) at 2 h was 565 mg/kg.

Turning to `CNC(=O)/C=C/c1cccc(C(F)(F)F)c1`, the ED50 in the series with Mus musculus [1] amounted to 120 mg/kg; with Mus musculus [2], 200 mg/kg; with Mus musculus [3] it was 92.9 mg/kg; in the series on Mus musculus [5], 84.1 mg/kg. Besides, in the series on Monkey, the Sleep ratio is 0.5. The compound further registered an RD50 with Mus musculus [4] of 76.3 mg/kg. This compound yielded an ND50 with Mus musculus [6] of 149 mg/kg. The compound further showed a 50% lethal dose (LD50) at 2 h in series [7] of 275 mg/kg.

With `CCCN1C(=O)CCC1(O)c1cccc(C(F)(F)F)c1` (stereo unspecified), the ED50 is above 200 mg/kg in the series on Mus musculus [1], 200 mg/kg in the series with Mus musculus [2], above 200 mg/kg in the series on Mus musculus [3] and 150 mg/kg with Mus musculus [5]. The compound also had an RD50 in the series on Mus musculus [4] of 131.9 mg/kg. This compound returned an ND50 with Mus musculus [6] above 200 mg/kg. Also, in [7], the median lethal dose (LD50) at 2 h is above 400 mg/kg.

Compound `CN(C)C(=O)/C=C/c1cccc(C(F)(F)F)c1` had an ED50 with Mus musculus [1] above 75 mg/kg. Moreover, in the series with Mus musculus [8], the ND50 was above 75 mg/kg. Also, the RD50 in the series with Mus musculus [4] was above 75 mg/kg. This compound also had an LD50 at 2 h in [7] of 300 mg/kg.

Regarding `CC(C)NC(=O)CCC(=O)c1cccc(C(F)(F)F)c1`, the ED50 is above 200 mg/kg with Mus musculus [1], above 200 mg/kg with Mus musculus [2], above 200 mg/kg in the series with Mus musculus [3] and above 150 mg/kg in the series on Mus musculus [5]. This compound displayed an RD50 in the series on Mus musculus [4] of 126.9 mg/kg. The same compound had an ND50 with Mus musculus [6] above 150 mg/kg. This compound also showed an LD50 at 2 h in series [7] above 400 mg/kg.

For the compound `CCN1C(=O)CCC1(O)c1cccc(C(F)(F)F)c1` (stereo unspecified), in series [9], the Ratio result is “inactive”. Also, the ED50 in the series on Mus musculus [1] was above 100 mg/kg; in the series with Mus musculus [2] it was above 100 mg/kg; with Mus musculus [3] it was above 100 mg/kg; with Mus musculus [5], above 75 mg/kg. The same compound yielded an RD50 with Mus musculus [4] of 68.8 mg/kg. Also, in the series on Mus musculus [6], the ND50 is above 75 mg/kg. In addition, the LD50 at 2 h in series [7] was above 400 mg/kg.

Consider `CCC(O)CNC(=O)/C=C/c1cccc(C(F)(F)F)c1` (stereo unspecified), for which the 50% effective dose (ED50) amounted to 90 mg/kg in the series on Mus musculus [1], 92.9 mg/kg in the series with Mus musculus [2], 87.5 mg/kg in the series with Mus musculus [3] and 64.4 mg/kg with Mus musculus [5]. The Ratio result in series [10] was “inactive”. In the series on Mus musculus [4], the RD50 came to 68.8 mg/kg. In addition, the ND50 in the series on Mus musculus [6] was 57.9 mg/kg. The compound also came in with a median lethal dose (LD50) at 2 h in series [7] of 333 mg/kg.

For `CN1CCN(C(=O)CCC(=O)c2cccc(C(F)(F)F)c2)CC1`, the ED50 was above 50 mg/kg with Mus musculus [1], above 50 mg/kg in the series on Mus musculus [2], above 50 mg/kg in the series on Mus musculus [3] and above 37.5 mg/kg in the series with Mus musculus [5]. The compound also displayed an RD50 in the series with Mus musculus [4] above 37.5 mg/kg. In the series with Mus musculus [6], this compound registered an ND50 above 37.5 mg/kg. Besides, the LD50 at 2 h in [7] was above 400 mg/kg.

With `CN1C(=O)CCC1(O)c1cccc(C(F)(F)F)c1` (stereo unspecified), the 50% effective dose (ED50) with Mus musculus [1] amounted to 129 mg/kg; with Mus musculus [2], 133 mg/kg; in the series on Mus musculus [3], 93.8 mg/kg; with Mus musculus [5], 51.6 mg/kg. In the series on Monkey, the Sleep ratio was 1. In the series on Mus musculus [4], the RD50 stood at 45.1 mg/kg. This compound had an ND50 in the series with Mus musculus [6] of 106.5 mg/kg. In addition, the LD50 at 2 h in series [7] was determined as 367 mg/kg.

Turning to `CCCCN1C(=O)CCC1(O)c1cccc(C(F)(F)F)c1` (stereo unspecified), the ED50 was above 200 mg/kg in the series with Mus musculus [1], above 200 mg/kg with Mus musculus [2], above 200 mg/kg with Mus musculus [3] and 183 mg/kg in the series with Mus musculus [5]. In addition, the Ratio entry in series [10] was “inactive”. In the series with Mus musculus [4], this compound yielded an RD50 of 150 mg/kg. In the series on Mus musculus [6], the ND50 was above 200 mg/kg. In [7], this compound had an LD50 at 2 h above 400 mg/kg.

`CCNC(=O)/C=C/c1cccc(C(F)(F)F)c1` registered a median effective dose (ED50) in the series on Mus musculus [1] of 90 mg/kg. Moreover, in the series with Mus musculus [8], the ND50 is above 75 mg/kg. Moreover, the RD50 in the series with Mus musculus [4] is above 75 mg/kg. In addition, the LD50 at 2 h in [7] came to 333 mg/kg.
